Test results reported in ChEMBL document CHEMBL1140222, “Identification of G protein-coupled receptor 120-selective agonists derived from PPARgamma agonists” (J Med Chem, 2008).
Activity calls are given as the source filed them. The rule behind the calls is not given here.

How the values were obtained:
[1] = target: T1, Free fatty acid receptor 4 (Homo sapiens) (UniProt Q5NUL3); experiment: Agonist activity at human GPR120-G-alpha-16 fusion protein expressed in Flp-in HEK293 cells assessed as effect on intracellular calcium concentration at 10 uM by FLIPR assay relative to […]; type: functional, cell-based
T1 sequence (whole entry): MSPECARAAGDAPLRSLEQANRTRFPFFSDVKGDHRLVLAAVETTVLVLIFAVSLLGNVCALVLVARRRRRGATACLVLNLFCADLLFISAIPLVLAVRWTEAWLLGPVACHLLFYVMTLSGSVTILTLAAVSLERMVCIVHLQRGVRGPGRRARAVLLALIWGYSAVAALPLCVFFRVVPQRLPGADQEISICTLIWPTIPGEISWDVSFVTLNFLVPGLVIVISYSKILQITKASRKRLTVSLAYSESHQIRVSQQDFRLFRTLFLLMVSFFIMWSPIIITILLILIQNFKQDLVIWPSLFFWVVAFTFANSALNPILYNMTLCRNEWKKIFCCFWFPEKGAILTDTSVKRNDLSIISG
Outline: (§1)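 FLIPR fluorometric measurement of intracellular Ca2+ in HEK293 cells expressing human GPR40 or human GPR120. Test compound at 10 µM; response expressed as percent of that evoked by 10 µM α-linolenic acid reference. Means of at least three experiments.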

[2] = target: T2, Free fatty acid receptor 1 (Homo sapiens, UniProt O14842); experiment: Agonist activity at human GPR40 expressed in T-REx HEK293 cells assessed as effect on intracellular calcium concentration at 10 uM by FLIPR assay relative to […]; type: functional, cell-based; outline: as §1
Homo sapiens = species: Homo sapiens; experiment: Selectivity index, ratio of EC50 for human GPR40 to EC50 for human GPR120
Outline: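 Selectivity index computed as EC50 at GPR40 divided by EC50 at GPR120, both from FLIPR Ca2+ assays in HEK293 cells expressing each human receptor; EC50 means of at least three experiments.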

[3] = target: T3, Free fatty acid receptor 4 (Homo sapiens, UniProt Q5NUL3); experiment: Agonist activity at human GPR120-G-alpha-16 fusion protein expressed in Flp-in HEK293 cells assessed as effect on intracellular calcium concentration by FLIPR assay; type: functional, cell-based
T3 sequence (Q5NUL3 whole entry): T1 sequence (whole entry)
Outline: (§2)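 Intracellular Ca2+ rise read by FLIPR in HEK293 cells expressing human GPR120 or human GPR40; EC50 values derived from concentration–response, means of at least three experiments.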

HEK293 = experiment: Agonist activity at PPAR expressed in HEK293 cells at 10 to 100 uM after 12 to 16 hrs by luciferase-beta galactosidase transactivation assay; type: functional, cell-based
[4] = target: T2, Free fatty acid receptor 1; experiment: Agonist activity at human GPR40 expressed in T-REx HEK293 cells assessed as effect on intracellular calcium concentration by FLIPR assay; type: functional, cell-based; outline: as §2

T2 sequence (O14842 whole entry): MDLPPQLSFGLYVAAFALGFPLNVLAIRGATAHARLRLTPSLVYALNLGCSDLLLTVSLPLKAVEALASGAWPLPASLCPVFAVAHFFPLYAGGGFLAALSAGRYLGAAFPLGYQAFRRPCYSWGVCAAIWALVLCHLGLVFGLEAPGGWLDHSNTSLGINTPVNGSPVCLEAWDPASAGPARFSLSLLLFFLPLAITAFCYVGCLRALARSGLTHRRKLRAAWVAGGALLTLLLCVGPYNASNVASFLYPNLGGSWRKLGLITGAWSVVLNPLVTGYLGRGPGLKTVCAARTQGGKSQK

Row | SMILES | Activity [1] [%] | Activity [2] [%] | Ratio EC50 (Homo sapiens) | EC50 [3] [µM] | Activity (HEK293) | EC50 [4] [µM]
1 | CCCCN(CCOc1ccc(CCC(=O)O)cc1)c1ccccn1 | 33 | 215 |  |  |  | 
2 | O=C(O)CCCCc1ccc(OCCN(c2ccccc2)c2ccccn2)cc1 | 58 | 99 |  |  |  | 
3 | CCCCCCCN(CCOc1ccc(CCC(=O)O)cc1)c1ccccn1 | 0 | 99 |  |  |  | 
4 | O=C(O)CCCc1ccc(OCCN(c2ccccc2)c2ccccn2)cc1 | 115 | 26 | 16 | 1.2 | inactive | 19
5 | O=C(O)CCc1ccc(OCCN(c2ccccc2)c2ccccn2)cc1 | 56 | 98 |  |  |  | 
6 | O=C(O)CCCc1ccc(OCCN(c2ccccc2)c2ccccc2)cc1 | 88 | 21 |  |  |  | 
7 | CC/C=C\C/C=C\C/C=C\CCCCCCCC(=O)O [LINOLENIC ACID] | 100 | 100 | 2 | 2.6 |  | 5.2
8 | O=C(O)CCCc1ccc(OCCN(c2cccnc2)c2ccccn2)cc1 | 65 | 1 |  |  |  | 
9 | O=C(O)CCCc1ccc(OCCN(c2ccccc2)c2nc3ccccc3s2)cc1 | 73 | 32 |  |  |  | 
10 | O=C(O)CCCc1ccc(OCCN(c2ccc3ccccc3c2)c2ccccn2)cc1 | 37 | 27 |  |  |  | 
11 | O=C(O)CCCc1ccc(OCCN(c2ccccc2)c2nccs2)cc1 | 106 | 30 | 12 | 1.7 |  | 21
12 | O=C(O)CCCc1ccc(OCCN(c2ccccc2)c2cc(Cl)ccn2)cc1 | 100 | 68 |  |  |  | 
13 | O=C(O)CCCc1ccc(OCCN(Cc2ccccc2)c2ccccn2)cc1 | 56 | 26 |  |  |  | 
14 | O=C(O)CCCc1ccc(OCCN(c2ccccc2)c2nc3ccccc3o2)cc1 | 43 | 8 |  |  |  | 
15 | CCCCN(CCOc1ccc(CCCC(=O)O)cc1)c1ccccn1 | 41 | 10 |  |  |  | 
16 | CCCCCCCCCN(CCOc1ccc(CCC(=O)O)cc1)c1ccccn1 | 0 | 121 |  |  |  | 
17 | Cc1ccnc(N(CCOc2ccc(CCCC(=O)O)cc2)c2ccccc2)c1 | 81 | 43 |  |  |  | 
18 | O=C(O)CCc1ccc(OCCN(c2ccccn2)c2ccccn2)cc1 | 0 | 0 |  |  |  | 
19 | Cc1ccc(N(CCOc2ccc(CCCC(=O)O)cc2)c2ccccn2)cc1 | 78 | 26 |  |  |  | 
20 | CCCN(CCOc1ccc(CCC(=O)O)cc1)c1ccccn1 | 57 | 125 |  |  |  | 
21 | O=C(O)CCCc1ccc(OCCN(c2ccccc2)c2cccc(Cl)n2)cc1 | 70 | 32 |  |  |  | 
22 | CCCCCCN(CCOc1ccc(CCC(=O)O)cc1)c1ccccn1 | 31 | 104 |  |  |  | 
23 | O=C(O)CCCc1ccc(OCCN(c2ccc(F)cc2)c2ccccn2)cc1 | 59 | 23 |  |  |  | 
24 | CCN(CCOc1ccc(CCC(=O)O)cc1)c1ccccn1 | 45 | 147 |  |  |  | 
25 | CN(CCOc1ccc(CCC(=O)O)cc1)c1ccccn1 | 0 | 58 |  |  |  | 
26 | Cc1cccc(N(CCOc2ccc(CCCC(=O)O)cc2)c2ccccc2)n1 | 81 | 34 |  |  |  | 
27 | O=C(O)CCCc1ccc(OCCN(c2cccc(F)c2)c2ccccn2)cc1 | 71 | 33 |  |  |  | 
